These results are taken from ChEMBL document CHEMBL3243954 (J Med Chem, 1979).

A short description of series [1]: Retardation factor, Rm of the compound by thin-layer chromatography. Format: physicochemical.
The test system of series [2] is Brain. Kind of series: Drug uptake albino mouse brain at 15 mg equivalent of oxazepam/kg, iv after 1 mins measured per gm of tissue by thin-layer chromatography. The format is ADME, organism-based. The conditions noted are these: in vivo.
The subject of series [3] is Brain. Kind of series: Drug uptake albino mouse brain at 15 mg equivalent of oxazepam/kg, iv after 3 mins measured per gm of tissue by thin-layer chromatography. Format: ADME, organism-based. The conditions noted are these: in vivo, 0.05 h.
In series [4] the test system is Brain. In words: Drug uptake albino mouse brain at 15 mg equivalent of oxazepam/kg, iv after 12 mins measured per gm of tissue by thin-layer chromatography. Format: ADME, organism-based. Conditions: in vivo, 0.2 h.
Series [5] has as its system Brain. Kind of series: Drug uptake albino mouse brain at 15 mg equivalent of oxazepam/kg, iv after 20 mins measured per gm of tissue by thin-layer chromatography. Format: ADME, organism-based. Conditions: in vivo.
Series [6] relates to Brain. Kind of series: Drug uptake albino mouse brain at 15 mg equivalent of oxazepam/kg, iv after 40 mins measured per gm of tissue by thin-layer chromatography. The format is ADME, organism-based. The conditions noted are these: in vivo.
Series [7] has as its system Brain. In words: Drug uptake albino mouse brain at 15 mg equivalent of oxazepam/kg, iv after 90 mins measured per gm of tissue by thin-layer chromatography. Conditions: in vivo, 1.5 h. The format is ADME, organism-based.
Series [8] deals with Brain. In words: Drug uptake albino mouse brain at 15 mg equivalent of oxazepam/kg, iv after 180 mins measured per gm of tissue by thin-layer chromatography. The format is ADME, organism-based. The conditions noted are these: in vivo, 3 h.
In series [9] the test system is Brain. In words: Drug uptake albino mouse brain at 10 mg equivalent of oxazepam/kg, iv after 2 mins measured per gm of tissue by thin-layer chromatography. Format: ADME, organism-based. The conditions noted are these: in vivo.
In series [10] the test system is Brain. In words: Drug uptake albino mouse brain at 10 mg equivalent of oxazepam/kg, iv after 5 mins measured per gm of tissue by thin-layer chromatography. Format: ADME, organism-based. The conditions noted are these: in vivo.
Series [11] concerns Brain. Kind of series: Drug uptake albino mouse brain at 10 mg equivalent of oxazepam/kg, iv after 10 mins measured per gm of tissue by thin-layer chromatography. The format is ADME, organism-based. Conditions: in vivo.
In series [12] the test system is Brain. In words: Drug uptake albino mouse brain at 10 mg equivalent of oxazepam/kg, iv after 20 mins measured per gm of tissue by thin-layer chromatography. The format is ADME, organism-based. Conditions: in vivo.
The test system of series [13] is Brain. Kind of series: Drug uptake albino mouse brain at 10 mg equivalent of oxazepam/kg, iv after 30 mins measured per gm of tissue by thin-layer chromatography. The format is ADME, organism-based. Conditions: in vivo, 0.5 h.
Series [14] concerns Brain. In words: Drug uptake albino mouse brain at 10 mg equivalent of oxazepam/kg, iv after 40 mins measured per gm of tissue by thin-layer chromatography. Conditions: in vivo. The format is ADME, organism-based.
The subject of series [15] is Brain. In words: Drug uptake albino mouse brain at 10 mg equivalent of oxazepam/kg, iv after 60 mins measured per gm of tissue by thin-layer chromatography. The conditions noted are these: in vivo, 1 h. Format: ADME, organism-based.
The subject of series [16] is Brain. Kind of series: Drug uptake albino mouse brain at 10 mg equivalent of oxazepam/kg, iv after 90 mins measured per gm of tissue by thin-layer chromatography. The format is ADME, organism-based. Conditions: in vivo, 1.5 h.
Series [17] deals with Brain. Kind of series: Drug uptake albino mouse brain at 10 mg equivalent of oxazepam/kg, iv after 120 mins measured per gm of tissue by thin-layer chromatography. The format is ADME, organism-based. The conditions noted are these: in vivo, 2 h.
Series [18] has as its system Brain. Kind of series: Drug uptake albino mouse brain at 10 mg equivalent of oxazepam/kg, iv after 240 mins measured per gm of tissue by thin-layer chromatography. The format is ADME, organism-based. Conditions: in vivo, 4 h.
Series [19] relates to Brain. Kind of series: Drug uptake albino mouse brain at 5 mg equivalent of oxazepam/kg, iv after 3 mins measured per gm of tissue by thin-layer chromatography. The format is ADME, organism-based. The conditions noted are these: in vivo, 0.05 h.
The test system of series [20] is Brain. In words: Drug uptake albino mouse brain at 5 mg equivalent of oxazepam/kg, iv after 5 mins measured per gm of tissue by thin-layer chromatography. The format is ADME, organism-based. The conditions noted are these: in vivo.
Series [21] concerns Brain. In words: Drug uptake albino mouse brain at 5 mg equivalent of oxazepam/kg, iv after 10 mins measured per gm of tissue by thin-layer chromatography. Format: ADME, organism-based. Conditions: in vivo.
Series [22] deals with Brain. Kind of series: Drug uptake albino mouse brain at 5 mg equivalent of oxazepam/kg, iv after 20 mins measured per gm of tissue by thin-layer chromatography. Format: ADME, organism-based. The conditions noted are these: in vivo.
Series [23] has as its system Brain. Kind of series: Drug uptake albino mouse brain at 5 mg equivalent of oxazepam/kg, iv after 40 mins measured per gm of tissue by thin-layer chromatography. The conditions noted are these: in vivo. The format is ADME, organism-based.
Series [24] concerns Brain. In words: Drug uptake albino mouse brain at 5 mg equivalent of oxazepam/kg, iv after 60 mins measured per gm of tissue by thin-layer chromatography. Conditions: in vivo, 1 h. The format is ADME, organism-based.
Series [25] has as its system Brain. Kind of series: Drug uptake albino mouse brain at 5 mg equivalent of oxazepam/kg, iv after 120 mins measured per gm of tissue by thin-layer chromatography. Format: ADME, organism-based. Conditions: in vivo, 2 h.
For series [26], the system named is Brain. In words: Drug uptake albino mouse brain at 5 mg equivalent of oxazepam/kg, iv after 240 mins measured per gm of tissue by thin-layer chromatography. Format: ADME, organism-based. Conditions: in vivo, 4 h.
The subject of series [27] is Liver. In words: Drug metabolism in albino mouse liver assessed as total metabolite concentration at 5 mg equivalent of oxazepam/kg, iv after 1 min by thin layer chromatography. The format is ADME, organism-based. The conditions noted are these: in vivo. In short, it runs like this: (§1)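 Liver was dried and its total radioactivity, the sum of metabolites, was measured on a carbon-tritium analyzer. Values are means of four mice (±SE).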

Series [28] relates to Liver. Kind of series: Drug metabolism in albino mouse liver assessed as total metabolite concentration at 5 mg equivalent of oxazepam/kg, iv after 3 mins by thin layer chromatography. The format is ADME, organism-based. The conditions noted are these: in vivo, 0.05 h. In short, it runs like this: as §1
The subject of series [29] is Liver. Kind of series: Drug metabolism in albino mouse liver assessed as total metabolite concentration at 5 mg equivalent of oxazepam/kg, iv after 5 mins by thin layer chromatography. The conditions noted are these: in vivo. Format: ADME, organism-based. In short, it runs like this: as §1
The subject of series [30] is Liver. Kind of series: Drug metabolism in albino mouse liver assessed as total metabolite concentration at 5 mg equivalent of oxazepam/kg, iv after 10 mins by thin layer chromatography. Format: ADME, organism-based. Conditions: in vivo. The gist of the method:
as §1

The subject of series [31] is Brain. Kind of series: Drug uptake albino mouse brain at 5 mg equivalent of oxazepam/kg, iv after 1 min measured per gm of tissue by thin-layer chromatography. Conditions: in vivo. Format: ADME, organism-based.
Series [32] has as its system Brain. In words: Drug uptake albino mouse brain at 5 mg equivalent of oxazepam/kg, iv after 6 mins measured per gm of tissue by thin-layer chromatography. Format: ADME, organism-based. The conditions noted are these: in vivo, 0.1 h.
The test system of series [33] is Brain. Kind of series: Drug uptake albino mouse brain at 5 mg equivalent of oxazepam/kg, iv after 30 mins measured per gm of tissue by thin-layer chromatography. Format: ADME, organism-based. Conditions: in vivo, 0.5 h.
Series [34] deals with Brain. Kind of series: Drug uptake albino mouse brain at 10 mg equivalent of oxazepam/kg, iv after 12 mins measured per gm of tissue by thin-layer chromatography. The format is ADME, organism-based. The conditions noted are these: in vivo, 0.2 h.
Series [35] deals with Brain. Kind of series: Drug uptake albino mouse brain at 10 mg equivalent of oxazepam/kg, iv after 1 min measured per gm of tissue by thin-layer chromatography. Format: ADME, organism-based. The conditions noted are these: in vivo.
In series [36] the test system is Brain. In words: Drug uptake albino mouse brain at 10 mg equivalent of oxazepam/kg, iv after 3 mins measured per gm of tissue by thin-layer chromatography. Format: ADME, organism-based. The conditions noted are these: in vivo, 0.05 h.
Series [37] has as its system Brain. In words: Drug uptake albino mouse brain at 10 mg equivalent of oxazepam/kg, iv after 6 mins measured per gm of tissue by thin-layer chromatography. Format: ADME, organism-based. Conditions: in vivo, 0.1 h.
The test system of series [38] is Brain. Kind of series: Drug uptake albino mouse brain at 5 mg equivalent of oxazepam/kg, iv after 2 mins measured per gm of tissue by thin-layer chromatography. The format is ADME, organism-based. Conditions: in vivo.

Take `CCCC(=O)OC1N=C(c2ccccc2)c2cc(Cl)ccc2N[14C]1=O` (centres undefined): in series [1], the Rm is given as 0.17. The Drug uptake was 16.6 nmol in the series with Brain [2]; 17.3 nmol in the series on Brain [3]; 19 nmol in the series with Brain [4]; 25.9 nmol in the series on Brain [5]; 32 nmol with Brain [6]; 38.2 nmol with Brain [7]. Further, in the series with Brain [8], the Drug uptake was found to be 22.6 nmol.
Turning to `CCC(CC)C(=O)OC1N=C(c2ccccc2)c2cc(Cl)ccc2N[14C]1=O` (centres undefined), the Drug uptake with Brain [9] amounted to 0.8 nmol; with Brain [10] it was 2 nmol; in the series on Brain [11], 4.8 nmol; in the series with Brain [12], 7.8 nmol; in the series on Brain [13], 12.1 nmol; in the series with Brain [14], 18 nmol. Moreover, the Drug uptake in the series on Brain [15] is reported as 23.1 nmol; in the series with Brain [16] it was 20.9 nmol; with Brain [17] it was 20 nmol; with Brain [18], 13.5 nmol. In series [1], this molecule had a Rm of 0.46.
Take `O=C(CCc1ccccc1)OC1N=C(c2ccccc2)c2cc(Cl)ccc2N[14C]1=O` (centres undefined): the Drug uptake with Brain [19] was found to be 0.8 nmol; in the series with Brain [20], 1.4 nmol; in the series with Brain [21], 2.2 nmol; in the series with Brain [22], 7.1 nmol; in the series with Brain [23], 12.1 nmol; in the series with Brain [24], 13.6 nmol. Moreover, the results for the Drug uptake in the series on Brain [25], with Brain [26] and in the series with Brain [31] were 12.2 nmol, 6.6 nmol and 0.5 nmol, respectively. In addition, the Drug metabolism in the series with Liver [27] is 40.7 nmol/g; with Liver [28] it was 45.6 nmol/g; with Liver [29] it was 34.7 nmol/g; in the series with Liver [30] it was 32.6 nmol/g. This molecule showed a Rm in series [1] of 0.5.
For the molecule `COC(=O)CCC(=O)OC1N=C(c2ccccc2)c2cc(Cl)ccc2N[14C]1=O` (centres undefined), the Drug uptake is 9.8 nmol in the series on Brain [24], 3.8 nmol in the series on Brain [32], 10.8 nmol in the series with Brain [33] and 0.8 nmol in the series on Brain [31]. The molecule also registered a Rm in [1] of -0.03.
In the case of `CCC(=O)OC1N=C(c2ccccc2)c2cc(Cl)ccc2N[14C]1=O` (centres undefined), the Drug uptake in the series on Brain [34] turned out to be 30.8 nmol; in the series with Brain [35] it was 12.6 nmol; in the series on Brain [36], 17.5 nmol; in the series with Brain [37], 24.2 nmol; in the series on Brain [12], 41.7 nmol; in the series with Brain [14] it was 33 nmol. The molecule also registered a Rm in series [1] of -0.03.
Consider `CC(C)C(=O)OC1N=C(c2ccccc2)c2cc(Cl)ccc2N[14C]1=O` (centres undefined), for which the Drug uptake in the series with Brain [20] is given as 5.7 nmol; with Brain [21] it was 8.9 nmol; in the series with Brain [22], 9.3 nmol; with Brain [23] it was 11.6 nmol; in the series on Brain [24] it was 10.8 nmol; with Brain [25] it was 5.9 nmol. Further, the Drug uptake was found to be 3.8 nmol with Brain [26] and 3.1 nmol in the series with Brain [38]. Moreover, the Rm in series [1] was 0.12.
